# Reference: ChEMBL document CHEMBL1156662, “Tetracyclic terpenoids from Dasyscyphus niveus, dasyscyphins D and E” (2008)
# Calls of active or inactive are those of the source. No cut-off for these calls is given here.
# Columns and labels:
# Rhizomucor miehei = experiment: Antifungal activity against Rhizomucor miehei Tu 284 at 50 ug/mL by disk diffusion assay; assay type: functional, organism-based
# Pyricularia oryzae [1] = experiment: Antifungal activity against Magnaporthe grisea 70-15 at 20 ug/mL after 18 hrs by conidia germination assay; assay type: functional, organism-based
# In short: (§1)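 M. grisea strain 70-15 conidia suspended in water at 5 × 10⁴/mL and exposed to compound. After 18 h, germination was scored microscopically against an inhibitor-free control. Conidia counted as affected were those that had not germinated or whose germ tubes were under 30% of control length.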
# Penicillium chrysogenum = experiment: Antifungal activity against Penicillium chrysogenum DSM 848 at 50 ug/mL by disk diffusion assay; assay type: functional, organism-based
# Paecilomyces variotii = experiment: Antifungal activity against Paecilomyces variotii DSM 1961 at 50 ug/mL by disk diffusion assay; assay type: functional, organism-based
# Eremothecium coryli = experiment: Antifungal activity against Nematospora coylii ATTC 10647 at 50 ug/mL by disk diffusion assay; assay type: functional, organism-based
# HeLa = experiment: Cytotoxic activity against human HeLa S3 cells up to 50 ug/mL; assay type: functional, cell-based
# In short: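 HeLa S3 human cervix carcinoma cells were grown in DMEM with penicillin G (65 µg/mL) and streptomycin sulfate (100 µg/mL). Cells at 10⁵/mL were exposed to compound in microtiter wells at 37 °C in humidified 5% CO2. Viable cells were counted by microscopy at 24 and 48 h.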
# Pyricularia oryzae [2] = experiment: Antifungal activity against Magnaporthe grisea 70-15 after 18 hrs by conidia germination assay; assay type: functional, organism-based; in short: as §1
# Pyricularia oryzae [3] = experiment: Antifungal activity against Magnaporthe grisea 70-15 at 25 ug/mL after 18 hrs by conidia germination assay; assay type: functional; details: 70-15, 18 h; in short: as §1
structure (smiles),measurement,setting,value
Cc1ccc2c(c1O)[C@@]1(C)CC[C@H]3C(C)(C)[C@@H](O)CC[C@]3(C)[C@H]1C2,Activity,Rhizomucor miehei,inactive
same,Activity,Pyricularia oryzae [1],Active
same,Activity,Penicillium chrysogenum,inactive
same,Activity,Paecilomyces variotii,inactive
same,Activity,Eremothecium coryli,inactive
same,Activity,HeLa,inactive
CC(O)(CC(=O)O)CC(=O)OCC1=C[C@@]2(O)[C@H](C[C@@H]3[C@@]4(C)CCCC(C)(C)[C@@H]4CC[C@@]32C)C(=O)C1=O (some centres undefined),Activity,Pyricularia oryzae [2],Active
COCc1cc(O)c2c(c1O)[C@@]1(C)CC[C@H]3C(C)(C)CCC[C@]3(C)[C@H]1C2,Activity,Pyricularia oryzae [2],Active
Cc1ccc2c(c1O)[C@@]1(C)CC[C@@H]3[C@](C)(CCC[C@]3(C)O)[C@H]1C2 [DASYSCYPHIN E],inhibition at 25 µg/mL,Pyricularia oryzae [3],100%
